Where “and” joins values, the source holds several entries; their conditions need not be identical. Equal entries are not always repeated.
Assays:
Fibroblast = test: Multiplex assay against human fibroblast; assay type: toxicity, cell-based
Summary of the method: (§1)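 On a CQ1 microscope at 37°C and 5% CO2, live cells were imaged after compound addition. They had been stained at seeding with Hoechst33342, BioTracker Green Microtubule Cytoskeleton Dye, MitoTracker Red and Annexin V Alexa Fluor 680. CellPathfinder machine-learning gating assigned cells to Hoechst high-intensity objects or normal cells, normal cells to healthy, pyknosed or fragmented nuclei, and pyknosed cells to mitotic or apoptotic. Tubulin, mitochondrial-mass and membrane-permeability phenotypes are per cents of healthy-nucleus cells.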

U2OS = test: Multiplex assay against U2OS; assay type: toxicity, cell-based; conditions: human; summary of the method: as §1
[1] = 12 h, 1 µM, compound concentration 1 uM
[2] = 12 h, 10 µM, compound concentration 10 uM
[3] = 24 h, 1 µM, compound concentration 1 uM
[4] = 24 h, 10 µM, compound concentration 10 uM
[5] = 48 h, 1 µM, compound concentration 1 uM
[6] = 48 h, 10 µM, compound concentration 10 uM

**Q.** For CCc1cc2cc(NS(=O)(=O)c3ccc(C#N)cc3)ccc2n(CC)c1=O, which “Population Apoptotic (%)” value (Fibroblast; [1]) is on record?
**A.** 42%

**Q.** What about the “Population Fragmented Nuclei (%)” value (Fibroblast; [1]) of the same compound?
**A.** 16% and 27%

**Q.** What about the “Population Healthy Nuclei (%)” value (Fibroblast; [1]) of the same compound?
**A.** 64% and 40%

**Q.** What about the “Population Hoechst High Intensity Objects (%)” value (Fibroblast; [1]) of the same compound?
**A.** 1% and 6%

**Q.** What about the “Population Membrane Permeable-Phenotype (%)” value (Fibroblast; [1]) of the same compound?
**A.** 1% and 9%

**Q.** And the “Population Mitochondria Different-Phenotype (%)” value (Fibroblast; [1])?
**A.** 3% and 7%

**Q.** And the “Population Mitotic Cells (%)” value (Fibroblast; [1])?
**A.** 57%

**Q.** And the “Population Normal (%)” value (Fibroblast; [1])?
**A.** 98% and 93%

**Q.** And the “Population Pyknosed Nuclei (%)” value (Fibroblast; [1])?
**A.** 18% and 32%

**Q.** What about the “Population Tubulin-Different-Phenotype (%)” value (Fibroblast; [1]) of the same compound?
**A.** 24% and 39%

**Q.** And the “Total Cell Count” value (Fibroblast; [1])?
**A.** 157 and 173

**Q.** What about the “Population Apoptotic (%)” value (Fibroblast; [2]) of the same compound?
**A.** 42% and 18%

**Q.** And the “Population Fragmented Nuclei (%)” value (Fibroblast; [2])?
**A.** 18% and 19%

**Q.** And the “Population Healthy Nuclei (%)” value (Fibroblast; [2])?
**A.** 54% and 43%

**Q.** What about the “Population Hoechst High Intensity Objects (%)” value (Fibroblast; [2]) of the same compound?
**A.** 1% and 5%

**Q.** What about the “Population Mitochondria Different-Phenotype (%)” value (Fibroblast; [2]) of the same compound?
**A.** 5% and 6%

**Q.** What about the “Population Mitotic Cells (%)” value (Fibroblast; [2]) of the same compound?
**A.** 57% and 81%

**Q.** And the “Population Normal (%)” value (Fibroblast; [2])?
**A.** 98% and 94%

**Q.** What about the “Population Pyknosed Nuclei (%)” value (Fibroblast; [2]) of the same compound?
**A.** 26% and 37%

**Q.** And the “Population Tubulin-Different-Phenotype (%)” value (Fibroblast; [2])?
**A.** 65% and 74%

**Q.** What about the “Total Cell Count” value (Fibroblast; [2]) of the same compound?
**A.** 133 and 153

**Q.** And the “Population Apoptotic (%)” value (Fibroblast; [3])?
**A.** 53% and 43%

**Q.** And the “Population Fragmented Nuclei (%)” value (Fibroblast; [3])?
**A.** 19% and 26%

**Q.** And the “Population Healthy Nuclei (%)” value (Fibroblast; [3])?
**A.** 63% and 48%

**Q.** What about the “Population Hoechst High Intensity Objects (%)” value (Fibroblast; [3]) of the same compound?
**A.** 5% and 6%

**Q.** And the “Population Membrane Permeable-Phenotype (%)” value (Fibroblast; [3])?
**A.** 1% and 9%

**Q.** What about the “Population Mitochondria Different-Phenotype (%)” value (Fibroblast; [3]) of the same compound?
**A.** 4% and 8%

**Q.** And the “Population Mitotic Cells (%)” value (Fibroblast; [3])?
**A.** 46% and 56%

**Q.** And the “Population Normal (%)” value (Fibroblast; [3])?
**A.** 94% and 93%

**Q.** What about the “Population Pyknosed Nuclei (%)” value (Fibroblast; [3]) of the same compound?
**A.** 17% and 25%

**Q.** What about the “Population Tubulin-Different-Phenotype (%)” value (Fibroblast; [3]) of the same compound?
**A.** 26% and 51%

**Q.** And the “Total Cell Count” value (Fibroblast; [3])?
**A.** 157 and 164

**Q.** And the “Population Apoptotic (%)” value (Fibroblast; [4])?
**A.** 50% and 32%

**Q.** And the “Population Fragmented Nuclei (%)” value (Fibroblast; [4])?
**A.** 19% and 22%

**Q.** What about the “Population Healthy Nuclei (%)” value (Fibroblast; [4]) of the same compound?
**A.** 58% and 38%

**Q.** And the “Population Hoechst High Intensity Objects (%)” value (Fibroblast; [4])?
**A.** 2% and 9%

**Q.** What about the “Population Membrane Permeable-Phenotype (%)” value (Fibroblast; [4]) of the same compound?
**A.** 1% and 6%

**Q.** And the “Population Mitochondria Different-Phenotype (%)” value (Fibroblast; [4])?
**A.** 6% and 12%

**Q.** What about the “Population Mitotic Cells (%)” value (Fibroblast; [4]) of the same compound?
**A.** 50% and 67%

**Q.** What about the “Population Normal (%)” value (Fibroblast; [4]) of the same compound?
**A.** 97% and 90%

**Q.** What about the “Population Pyknosed Nuclei (%)” value (Fibroblast; [4]) of the same compound?
**A.** 22% and 39%

**Q.** What about the “Population Tubulin-Different-Phenotype (%)” value (Fibroblast; [4]) of the same compound?
**A.** 59% and 72%

**Q.** What about the “Total Cell Count” value (Fibroblast; [4]) of the same compound?
**A.** 130 and 145

**Q.** And the “Population Apoptotic (%)” value (Fibroblast; [5])?
**A.** 52% and 37%

**Q.** What about the “Population Fragmented Nuclei (%)” value (Fibroblast; [5]) of the same compound?
**A.** 24% and 33%

**Q.** What about the “Population Healthy Nuclei (%)” value (Fibroblast; [5]) of the same compound?
**A.** 59% and 50%

**Q.** And the “Population Hoechst High Intensity Objects (%)” value (Fibroblast; [5])?
**A.** 3% and 5%

**Q.** What about the “Population Membrane Permeable-Phenotype (%)” value (Fibroblast; [5]) of the same compound?
**A.** 0% and 12%

**Q.** And the “Population Mitochondria Different-Phenotype (%)” value (Fibroblast; [5])?
**A.** 4% and 8%

**Q.** What about the “Population Mitotic Cells (%)” value (Fibroblast; [5]) of the same compound?
**A.** 47% and 62%

**Q.** And the “Population Normal (%)” value (Fibroblast; [5])?
**A.** 96% and 94%

**Q.** What about the “Population Pyknosed Nuclei (%)” value (Fibroblast; [5]) of the same compound?
**A.** 15% and 16%

**Q.** What about the “Population Tubulin-Different-Phenotype (%)” value (Fibroblast; [5]) of the same compound?
**A.** 27% and 60%

**Q.** And the “Total Cell Count” value (Fibroblast; [5])?
**A.** 150 and 156

**Q.** And the “Population Apoptotic (%)” value (Fibroblast; [6])?
**A.** 60%

**Q.** What about the “Population Fragmented Nuclei (%)” value (Fibroblast; [6]) of the same compound?
**A.** 17% and 30%

**Q.** What about the “Population Healthy Nuclei (%)” value (Fibroblast; [6]) of the same compound?
**A.** 62% and 48%

**Q.** And the “Population Hoechst High Intensity Objects (%)” value (Fibroblast; [6])?
**A.** 1% and 7%

**Q.** And the “Population Mitochondria Different-Phenotype (%)” value (Fibroblast; [6])?
**A.** 12% and 7%

**Q.** What about the “Population Mitotic Cells (%)” value (Fibroblast; [6]) of the same compound?
**A.** 40% and 39%

**Q.** And the “Population Normal (%)” value (Fibroblast; [6])?
**A.** 98% and 92%

**Q.** And the “Population Pyknosed Nuclei (%)” value (Fibroblast; [6])?
**A.** 19% and 20%

**Q.** What about the “Population Tubulin-Different-Phenotype (%)” value (Fibroblast; [6]) of the same compound?
**A.** 61% and 69%

**Q.** What about the “Total Cell Count” value (Fibroblast; [6]) of the same compound?
**A.** 129 and 145

**Q.** And the “Population Apoptotic (%)” value (U2OS; [1])?
**A.** 88% and 100%

**Q.** What about the “Population Fragmented Nuclei (%)” value (U2OS; [1]) of the same compound?
**A.** 30% and 26%

**Q.** What about the “Population Healthy Nuclei (%)” value (U2OS; [1]) of the same compound?
**A.** 60% and 70%

**Q.** What about the “Population Hoechst High Intensity Objects (%)” value (U2OS; [1]) of the same compound?
**A.** 3% and 1%

**Q.** And the “Population Membrane Permeable-Phenotype (%)” value (U2OS; [1])?
**A.** 4% and 8%

**Q.** And the “Population Mitochondria Different-Phenotype (%)” value (U2OS; [1])?
**A.** 2%

**Q.** And the “Population Mitotic Cells (%)” value (U2OS; [1])?
**A.** 11% and 0%

**Q.** What about the “Population Normal (%)” value (U2OS; [1]) of the same compound?
**A.** 96% and 98%

**Q.** What about the “Population Pyknosed Nuclei (%)” value (U2OS; [1]) of the same compound?
**A.** 9% and 3%

**Q.** What about the “Population Tubulin-Different-Phenotype (%)” value (U2OS; [1]) of the same compound?
**A.** 2% and 7%

**Q.** What about the “Total Cell Count” value (U2OS; [1]) of the same compound?
**A.** 286 and 113

**Q.** What about the “Population Apoptotic (%)” value (U2OS; [2]) of the same compound?
**A.** 66% and 87%

**Q.** What about the “Population Fragmented Nuclei (%)” value (U2OS; [2]) of the same compound?
**A.** 28% and 13%

**Q.** What about the “Population Healthy Nuclei (%)” value (U2OS; [2]) of the same compound?
**A.** 64% and 80%

**Q.** What about the “Population Hoechst High Intensity Objects (%)” value (U2OS; [2]) of the same compound?
**A.** 2%

**Q.** What about the “Population Membrane Permeable-Phenotype (%)” value (U2OS; [2]) of the same compound?
**A.** 9% and 6%

**Q.** And the “Population Mitochondria Different-Phenotype (%)” value (U2OS; [2])?
**A.** 3%

**Q.** What about the “Population Mitotic Cells (%)” value (U2OS; [2]) of the same compound?
**A.** 33% and 12%

**Q.** And the “Population Normal (%)” value (U2OS; [2])?
**A.** 97%

**Q.** What about the “Population Pyknosed Nuclei (%)” value (U2OS; [2]) of the same compound?
**A.** 6% and 5%

**Q.** What about the “Population Tubulin-Different-Phenotype (%)” value (U2OS; [2]) of the same compound?
**A.** 4%

**Q.** And the “Total Cell Count” value (U2OS; [2])?
**A.** 220 and 139

**Q.** What about the “Population Apoptotic (%)” value (U2OS; [3]) of the same compound?
**A.** 85% and 88%

**Q.** And the “Population Fragmented Nuclei (%)” value (U2OS; [3])?
**A.** 29% and 16%

**Q.** And the “Population Healthy Nuclei (%)” value (U2OS; [3])?
**A.** 61% and 75%

**Q.** What about the “Population Hoechst High Intensity Objects (%)” value (U2OS; [3]) of the same compound?
**A.** 2% and 1%

**Q.** And the “Population Membrane Permeable-Phenotype (%)” value (U2OS; [3])?
**A.** 9% and 7%

**Q.** And the “Population Mitochondria Different-Phenotype (%)” value (U2OS; [3])?
**A.** 2% and 7%

**Q.** And the “Population Mitotic Cells (%)” value (U2OS; [3])?
**A.** 14% and 11%

**Q.** And the “Population Normal (%)” value (U2OS; [3])?
**A.** 97% and 98%

**Q.** And the “Population Pyknosed Nuclei (%)” value (U2OS; [3])?
**A.** 8% and 7%

**Q.** What about the “Population Tubulin-Different-Phenotype (%)” value (U2OS; [3]) of the same compound?
**A.** 6% and 3%

**Q.** What about the “Total Cell Count” value (U2OS; [3]) of the same compound?
**A.** 335 and 126
